Test results taken from publication PMC12034843 (Drug Design, Development and Therapy, 2025).
Ends that are not written are not given here.

Assays:
MIN-6 cells = experiment: Insulin secretion of MIN-6 cells; type: cell-based; details: 100 nmol/L, 1 h, 8.3 mmol/L GLC and 0.8 mmol/L palmitic acid, MF density 1 T for /MF groups, n = 6
[1] = In vitro release from exosome-SPION; type: physicochemical; details: PBS, 37 °C, fitted with OriginPro 2021
Summary of the method: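 Test peptide loaded in SPION-decorated exosomes was placed in a dialysis bag (MWCO 80 kD) and incubated at 37 °C in PBS. Samples were withdrawn at selected intervals and peptide was quantified by reverse-phase HPLC on a C18 column. Percent release was calculated as (concentration in PBS × PBS volume) / (concentration in mother liquor × mother liquor volume) × 100%.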

[2] = Pharmacokinetic study after tail vein injection; type: in vivo; details: Kunming mice, 5 mg/kg, HPLC, n = 6
Summary of the method: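 Kunming mice ([…], 18–22 g) were randomised into groups of six and given 5 mg/kg by tail-vein injection, either as free peptide or as the peptide-equivalent dose in exosome-SPION form. At intervals, 20 μL of tail-vein blood was taken with heparinised micropipettes and mixed into 1 mL PBS. Samples were centrifuged at 10,000 rpm for 10 min, and peptide in the supernatant was quantified by C18 HPLC.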

HSDAVFTDNYTRLRKQVAAKKYLQSIKNKRY-NH2 (C-terminus assumed) [BAY 55-9837]
insulin secretion compared to the model group (MIN-6 cells): significantly enhance insulin secretion
first-order fitted release equation y = a × (1 – exp(−b × x)): a [1]: 53.92
time after injection at which it could not be detected in plasma [2]: 110 min
